# In ChEMBL document CHEMBL3112447, “Discovery of 1-methyl-1H-imidazole derivatives as potent Jak2 inhibitors” (J Med Chem, 2014):
# Key:
# [1] = molecular target: Tyrosine-protein kinase JAK1 (Mus musculus) (UniProt P52332); assay: (§1) Inhibition of Jak1 in mouse BA/F3 cells expressing TEL-Jak1 assessed as inhibition of STAT5 phosphorylation by Western blotting analysis; assay type: cell-based; conditions: BaF3
# [2] = molecular target: Tyrosine-protein kinase JAK1 (Mus musculus, UniProt P52332); assay: as §1; assay type: cell-based, BaF3
# [3] = molecular target: Receptor-type tyrosine-protein kinase FLT3 (Homo sapiens, UniProt P36888); assay: Inhibition of human Flt3
# How it was run: (§2)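 Panel of 82 kinases. Radiometric filter-binding assay with ATP at or near Km. Compound tested at 0.01, 0.10 and 1.0 μM. Values expressed as minimum possible fold selectivity against Jak2.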
# [4] = molecular target: ALK tyrosine kinase receptor (Homo sapiens, UniProt Q9UM73); assay: Inhibition of human ALK; how it was run: as §2
# [5] = Half life in beagle dog at 2.5 mg/kg, iv; assay type: ADME, organism-based, Canis lupus familiaris; parameters: dose 2.5 mg/kg, route intravenous; conditions: in vivo
# How it was run: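 Male beagle dogs. Oral dose 10 mg/kg in 0.1% HPMC, pH 2. IV dose 2.5 mg/kg in 20% TEG/D5W. […] Clearance, Vdss, half-life and oral bioavailability (F%) derived from the plasma profiles.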
# Chain of Receptor-type tyrosine-protein kinase FLT3 (P36888 whole entry): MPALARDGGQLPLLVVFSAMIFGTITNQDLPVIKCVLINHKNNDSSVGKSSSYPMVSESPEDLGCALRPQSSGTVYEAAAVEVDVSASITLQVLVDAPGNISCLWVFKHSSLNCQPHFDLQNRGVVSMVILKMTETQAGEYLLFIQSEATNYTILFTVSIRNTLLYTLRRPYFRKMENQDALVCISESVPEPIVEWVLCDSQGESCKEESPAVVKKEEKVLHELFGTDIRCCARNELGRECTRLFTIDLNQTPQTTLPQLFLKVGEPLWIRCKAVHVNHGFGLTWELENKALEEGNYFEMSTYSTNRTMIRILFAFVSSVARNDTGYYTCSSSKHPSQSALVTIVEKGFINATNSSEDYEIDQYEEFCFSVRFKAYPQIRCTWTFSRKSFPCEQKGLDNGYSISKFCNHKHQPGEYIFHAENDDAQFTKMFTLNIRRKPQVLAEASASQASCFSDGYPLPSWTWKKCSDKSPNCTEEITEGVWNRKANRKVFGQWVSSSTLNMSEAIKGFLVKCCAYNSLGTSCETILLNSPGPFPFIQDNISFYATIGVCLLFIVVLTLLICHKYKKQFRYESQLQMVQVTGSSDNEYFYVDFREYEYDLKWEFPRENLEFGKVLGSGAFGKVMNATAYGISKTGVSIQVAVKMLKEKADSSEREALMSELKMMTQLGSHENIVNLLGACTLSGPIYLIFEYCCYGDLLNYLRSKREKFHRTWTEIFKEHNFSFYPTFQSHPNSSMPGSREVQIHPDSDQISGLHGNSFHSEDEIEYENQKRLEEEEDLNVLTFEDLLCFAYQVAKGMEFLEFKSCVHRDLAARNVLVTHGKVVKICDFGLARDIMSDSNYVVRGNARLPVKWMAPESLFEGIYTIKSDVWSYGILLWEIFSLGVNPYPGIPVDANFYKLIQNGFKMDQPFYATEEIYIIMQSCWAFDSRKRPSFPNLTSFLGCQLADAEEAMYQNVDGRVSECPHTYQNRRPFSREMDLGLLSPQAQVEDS
# Chain of Tyrosine-protein kinase JAK1 (P52332 whole entry): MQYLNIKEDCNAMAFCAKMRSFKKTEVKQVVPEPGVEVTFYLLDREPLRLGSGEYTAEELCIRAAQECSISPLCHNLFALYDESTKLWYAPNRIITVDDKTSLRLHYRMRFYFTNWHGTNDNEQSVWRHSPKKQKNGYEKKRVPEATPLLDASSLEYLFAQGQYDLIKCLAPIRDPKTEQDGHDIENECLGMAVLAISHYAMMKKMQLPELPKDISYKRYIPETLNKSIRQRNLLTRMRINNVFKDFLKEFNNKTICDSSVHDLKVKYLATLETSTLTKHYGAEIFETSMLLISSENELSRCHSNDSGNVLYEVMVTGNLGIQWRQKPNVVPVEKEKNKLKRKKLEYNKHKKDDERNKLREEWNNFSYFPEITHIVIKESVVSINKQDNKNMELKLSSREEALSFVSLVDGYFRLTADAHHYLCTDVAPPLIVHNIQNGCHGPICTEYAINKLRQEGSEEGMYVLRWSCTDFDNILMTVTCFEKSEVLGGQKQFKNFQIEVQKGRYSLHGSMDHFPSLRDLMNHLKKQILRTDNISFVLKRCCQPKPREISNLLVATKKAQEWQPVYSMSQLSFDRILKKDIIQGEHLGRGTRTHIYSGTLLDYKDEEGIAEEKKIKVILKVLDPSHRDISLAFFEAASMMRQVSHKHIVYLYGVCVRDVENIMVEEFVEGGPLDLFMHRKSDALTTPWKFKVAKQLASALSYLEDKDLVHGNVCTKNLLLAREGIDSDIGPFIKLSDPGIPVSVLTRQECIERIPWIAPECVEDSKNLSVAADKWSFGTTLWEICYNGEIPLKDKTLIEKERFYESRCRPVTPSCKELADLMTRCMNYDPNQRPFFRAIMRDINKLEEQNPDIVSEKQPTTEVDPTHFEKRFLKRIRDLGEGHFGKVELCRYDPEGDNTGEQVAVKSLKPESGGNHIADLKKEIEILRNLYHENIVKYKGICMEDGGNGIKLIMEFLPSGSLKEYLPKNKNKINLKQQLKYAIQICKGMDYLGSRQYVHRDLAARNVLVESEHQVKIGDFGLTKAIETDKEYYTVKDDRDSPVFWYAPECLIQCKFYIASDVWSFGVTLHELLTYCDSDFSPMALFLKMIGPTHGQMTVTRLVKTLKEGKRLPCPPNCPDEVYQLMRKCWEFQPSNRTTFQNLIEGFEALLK
# Chain of Tyrosine-protein kinase JAK1 (Mus musculus) (P52332 whole entry): as above
# Chain of ALK tyrosine kinase receptor (Q9UM73 whole entry): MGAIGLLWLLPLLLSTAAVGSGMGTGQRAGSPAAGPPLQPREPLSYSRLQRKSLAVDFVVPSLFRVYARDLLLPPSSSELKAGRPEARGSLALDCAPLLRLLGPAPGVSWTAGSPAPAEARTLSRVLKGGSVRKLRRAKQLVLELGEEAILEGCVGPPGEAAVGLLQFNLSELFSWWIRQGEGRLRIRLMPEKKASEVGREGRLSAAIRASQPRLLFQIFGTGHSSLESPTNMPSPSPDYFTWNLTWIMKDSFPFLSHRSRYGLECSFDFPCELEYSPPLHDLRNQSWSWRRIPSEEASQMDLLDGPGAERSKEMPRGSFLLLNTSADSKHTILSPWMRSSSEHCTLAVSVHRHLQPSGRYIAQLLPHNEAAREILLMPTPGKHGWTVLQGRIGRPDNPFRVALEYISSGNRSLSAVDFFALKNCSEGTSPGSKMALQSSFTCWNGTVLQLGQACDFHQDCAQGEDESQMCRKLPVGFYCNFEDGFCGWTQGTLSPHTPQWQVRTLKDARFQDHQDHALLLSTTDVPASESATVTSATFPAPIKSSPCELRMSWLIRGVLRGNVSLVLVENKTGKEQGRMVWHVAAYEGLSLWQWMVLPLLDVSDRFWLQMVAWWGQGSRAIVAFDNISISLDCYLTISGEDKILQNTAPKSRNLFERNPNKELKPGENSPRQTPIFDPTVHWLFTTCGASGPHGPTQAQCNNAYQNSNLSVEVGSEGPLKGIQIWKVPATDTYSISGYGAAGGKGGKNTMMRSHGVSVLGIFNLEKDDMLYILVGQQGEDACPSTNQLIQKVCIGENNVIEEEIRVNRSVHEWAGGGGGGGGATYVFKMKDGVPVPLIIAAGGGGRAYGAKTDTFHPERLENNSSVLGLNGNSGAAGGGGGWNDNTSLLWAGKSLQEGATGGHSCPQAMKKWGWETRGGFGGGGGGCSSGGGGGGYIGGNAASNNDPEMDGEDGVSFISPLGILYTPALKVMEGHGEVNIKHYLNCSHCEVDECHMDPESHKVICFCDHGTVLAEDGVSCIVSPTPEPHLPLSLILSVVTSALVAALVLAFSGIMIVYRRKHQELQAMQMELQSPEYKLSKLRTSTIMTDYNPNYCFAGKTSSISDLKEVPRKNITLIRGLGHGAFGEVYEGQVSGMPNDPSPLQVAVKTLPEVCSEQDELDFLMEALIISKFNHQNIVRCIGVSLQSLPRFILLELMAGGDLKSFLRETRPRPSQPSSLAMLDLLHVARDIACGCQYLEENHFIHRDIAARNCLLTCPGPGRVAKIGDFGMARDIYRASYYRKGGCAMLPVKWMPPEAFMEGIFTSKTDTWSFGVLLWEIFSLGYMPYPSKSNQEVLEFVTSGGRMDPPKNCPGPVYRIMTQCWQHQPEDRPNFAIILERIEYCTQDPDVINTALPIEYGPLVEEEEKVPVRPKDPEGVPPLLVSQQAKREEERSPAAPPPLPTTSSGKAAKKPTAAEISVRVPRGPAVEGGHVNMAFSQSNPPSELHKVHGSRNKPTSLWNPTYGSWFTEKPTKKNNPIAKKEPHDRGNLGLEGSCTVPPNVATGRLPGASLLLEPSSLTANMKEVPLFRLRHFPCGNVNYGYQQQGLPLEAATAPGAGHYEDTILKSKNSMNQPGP
smiles,measurement,setting,value
C[C@H](Nc1nc(Nc2cn(C)cn2)c2cc[nH]c2n1)c1ncc(F)cn1,inhibition,[1],Dose-dependent effect
same,IC50,[2],260 nM
same,IC50,[3],45 nM
same,IC50,[4],50 nM
same,half-life,[5],12.4 h
